Results on 70 compounds are retold here after ChEMBL document CHEMBL4513216, “Probing the Open Global Health Chemical Diversity Library for Multistage-Active Starting Points for Next-Generation Antimalarials” (ACS Infect Dis, 2020).

The nature of the data set: Toxicity liver stage against HepG2, at 10uM. The class given is cell-based. More on the design: test concentration 10 uM, cell line HepG2-A16-CD81EGFP. The following applies: human, HepG2-A16-CD81EGFP cells; read-out: INHIBITION
An outline of the steps:
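Uninfected HepG2-A16-CD81EGFP cells, 3 × 10^3 per well, 1536-well, plated on prespotted compound at 10 μM final, parasite-free screening media added to match infected plates; puromycin 10 μM positive, DMSO 0.5% negative; run in parallel with 48 h PbLuc assay at 37 °C, 5% CO2; viability by CellTiter-Glo luminescence, normalized to controls.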
For `CCOC(=O)CNC(=O)c1cccnc1Oc1ccc(Cl)cc1`, the cytotoxicity at 10 µM came to 1.63%.

Take `N#Cc1cccc(N2CCOCC3(CCCN(C(=O)NC4CC4)C3)C2)c1` (stereo not given): the cytotoxicity at 10 µM amounted to 14.1%.

`O=C(c1cc2c(s1)CCN2C(=O)C1CC1)N1CCCC1`: the cytotoxicity at 10 µM is 2.62%.

For the compound `Cc1nnc([C@@H]2CC[C@@H]3[C@@H](CCN3C3CCC3)O2)o1`, the cytotoxicity at 10 µM is 8.19%.

Take `Cc1nnc([C@@]23CCO[C@@H]2CCN(S(C)(=O)=O)C3)o1`: the cytotoxicity at 10 µM is 9.16%.

`Cc1ccc(CN2CC[C@H]3OCC[C@@]3(C(=O)N3CCCO3)C2)s1`: the cytotoxicity at 10 µM worked out at 2.08%.

For `CN(CC1CC1)c1ccc2ccc(C(=O)NCCN3CCOCC3)cn12`, the cytotoxicity at 10 µM is 5.57%.

Regarding `CC(C)CN1CCC2(CCN(Cc3ccsc3)CC2)C1=O`, the cytotoxicity at 10 µM was 5.24%.

As to `Cc1nc([C@@H]2C[C@@H]3CCN(C(=O)c4occc4C)C[C@H]3O2)no1`, the cytotoxicity at 10 µM was -1.04%.

For `CN1CCc2nc(C3CCCN(S(=O)(=O)N4CCCC4)C3)ncc2C1` (stereo not given), the cytotoxicity at 10 µM was determined as 2.4%.

On to `CC1(c2ncc(CN3CCN(c4ncccn4)CC3)cn2)CCCCO1` (stereo not given), for which the cytotoxicity at 10 µM is 1.16%.

Turning to `c1cnc(Nc2ccc(C3CCCCN3Cc3ccncc3)cn2)nc1` (stereo not given), the cytotoxicity at 10 µM is -1.57%.

`Cc1cncc(C2CCN(Cc3ccncc3)CC2)n1`: the cytotoxicity at 10 µM is -3.08%.

For the compound `c1cnc(N2CCC(c3cc4cccnc4[nH]3)CC2)nc1`, the cytotoxicity at 10 µM is -7.28%.

`COCCC(=O)N1CCCC1c1nc(O)cc(C(C)C)n1` (stereo not given): the cytotoxicity at 10 µM is -26.4%.

Regarding `CC(C)c1cc(O)nc(C2CCCN2C(=O)C(C)(C)C)n1` (stereo not given), the cytotoxicity at 10 µM is -17.8%.

With `OCCN1CCC(c2cncc(-c3cccc(Cl)c3)n2)CC1`, the cytotoxicity at 10 µM was -31.7%.

Turning to `Cc1cc(CN2CCC(O)(Cn3ccc4ncccc43)CC2)c(C)s1`, the cytotoxicity at 10 µM is -16.1%.

As for `Cc1cc(C2CCCN(C(=O)c3cccnc3)C2)ccn1` (stereo not given), the cytotoxicity at 10 µM was -21.3%.

In the case of `CC(C)(C)C(=O)N1CCC(c2nc(O)cc(-c3ccccn3)n2)CC1`, the cytotoxicity at 10 µM was -1.13%.

As for `CN(Cc1ccc(F)cc1)CC1(O)CCN(C(=O)c2ccccc2)C1` (stereo not given), the cytotoxicity at 10 µM was -1.7%.

On to `Oc1nc(N2CCOCC2)nc2c1CCN(Cc1cccnc1)CC2`, for which the cytotoxicity at 10 µM was -3.71%.

On to `CCn1cc(CNC(C)c2noc(-c3ccc(Cl)cc3)n2)cn1` (stereo not given), for which the cytotoxicity at 10 µM amounted to 3.63%.

Consider `Cc1ncc(C(=O)N2CCCC2c2c(C)nn(C)c2C)s1` (stereo not given), for which the cytotoxicity at 10 µM worked out at 1.51%.

As for `CCC(C)(C)N(C)CCOc1cccc(S(C)(=O)=O)c1`, the cytotoxicity at 10 µM was -8.42%.

With `CCN1CCN2CCCN(S(=O)(=O)c3ccc(S(C)(=O)=O)cc3)C2C1=O` (stereo not given), the cytotoxicity at 10 µM turned out to be 5.36%.

With `Cc1noc(CCCC(=O)NCC(c2ccco2)N2CCCC2)n1` (stereo not given), the cytotoxicity at 10 µM was -0.363%.

In the case of `Cc1cnn(CCC(=O)NS(=O)(=O)N2CCCc3ccccc32)c1`, the cytotoxicity at 10 µM came out at 9.73%.

For `Cc1cc(C(=O)OCC2CCCN2C(N)=O)c(C)o1` (stereo not given), the cytotoxicity at 10 µM is 6.72%.

For the compound `O=C(Cc1ccc2c(c1)CCO2)Nc1ccc(-n2cncn2)nc1`, the cytotoxicity at 10 µM worked out at 3.62%.

Turning to `COC(=O)C1CN(Cc2ccccc2C(C)(C)C#N)CCO1` (stereo not given), the cytotoxicity at 10 µM is -1.78%.

Turning to `Cc1cnn(CCNCC(O)c2ccc(C(F)(F)F)cc2)c1` (stereo not given), the cytotoxicity at 10 µM was 4.48%.

Consider `CC(C)Oc1ncc(C(=O)N2CCCC(C(=O)O)C2)cc1Cl` (stereo not given), for which the cytotoxicity at 10 µM was -6.94%.

With `O=C(CN1CCCCC1Cn1cncn1)Nc1ccncc1` (stereo not given), the cytotoxicity at 10 µM stood at 11.2%.

For `c1cncc(CN(Cc2ccc(-n3ccnc3)cc2)CC2CCCO2)c1` (stereo not given), the cytotoxicity at 10 µM is -0.242%.

On to `Cc1cnn(CC2CCCN2C(=O)c2ccc3c(c2)nnn3C)c1` (stereo not given), for which the cytotoxicity at 10 µM worked out at 18.4%.

For the compound `CC(NCC1CCN(CCO)CC1)c1ccc(Cl)cc1` (stereo not given), the cytotoxicity at 10 µM was -9.12%.

Take `CC(Cc1cccc(F)c1)NCc1cnc(N2CCN(C)CC2)nc1` (stereo not given): the cytotoxicity at 10 µM was -5.44%.

Consider `CC(C)CNC(=O)Nc1ccc(CN2CCOC2=O)cc1`, for which the cytotoxicity at 10 µM amounted to 10.2%.

Regarding `COCC(=O)N1CC[C@]2(O)CCN(Cc3cccnc3OC)C[C@@H]2C1`, the cytotoxicity at 10 µM was determined as 8.72%.

As for `CCCc1ccc(C(=O)N2CCc3c(nc(N(C)C)[nH]c3=O)C2)cc1`, the cytotoxicity at 10 µM stood at 8.7%.

As for `CCc1cc(NC2CCS(=O)(=O)CC2)nc(N2CCCCC2)n1`, the cytotoxicity at 10 µM was -15.8%.

`COc1cccc(OCC2CCCN(C(=O)c3ccc(N)nc3)C2)c1` (stereo not given): the cytotoxicity at 10 µM came out at 3.37%.

As for `OCCn1ncc2c1CN(CC1CCOc3ccccc3C1)C2` (stereo not given), the cytotoxicity at 10 µM was -5.35%.

`Cc1nccn1Cc1nnc(C2CCCN(Cc3cccnc3)C2)n1C` (stereo not given): the cytotoxicity at 10 µM is -6.15%.

With `O=C(O)c1cc(S(=O)(=O)N2CCOc3ccccc32)cc(Cl)c1Cl`, the cytotoxicity at 10 µM is -4.36%.

In the case of `COc1cc(C)nc(N2CCN(C(=O)COCC3CC3)CC2)n1`, the cytotoxicity at 10 µM was -5.92%.

As for `CC(C(=O)NCc1ccnc(N2CCN(C)CC2)c1)S(C)(=O)=O` (stereo not given), the cytotoxicity at 10 µM is -13.9%.

In the case of `O=C(O)c1c[nH]c2cc(NS(=O)(=O)c3cccc(Cl)c3F)ccc12`, the cytotoxicity at 10 µM was -10.5%.

In the case of `Cc1ccc(C(=O)N2CCN(CCC(C)(C)C)CC2)c(=O)[nH]1`, the cytotoxicity at 10 µM was -6.95%.

Consider `NC(=O)CC1CCN(C(=O)CCOc2ccc(Cl)cc2)CC1`, for which the cytotoxicity at 10 µM was -7.98%.

Turning to `CCCNC(=O)CN1CCN(Cc2csc(C(C)(C)C)n2)CC1`, the cytotoxicity at 10 µM was -7.88%.

`CCOc1cccc2c1OCC(C(=O)NS(=O)(=O)c1ccc(Cl)cc1)=C2`: the cytotoxicity at 10 µM is -11.1%.

For `O=C(NCCOc1ccc2c(c1)OCO2)N1CCC1`, the cytotoxicity at 10 µM was -6.24%.

`CCc1cnc(CN2CCC(N(C)Cc3noc(C4CC4)n3)C2)o1` (stereo not given): the cytotoxicity at 10 µM is -10.2%.

As to `COc1ccc(C(CNS(=O)(=O)c2cn(C)nc2C)N2CCCC2)cc1` (stereo not given), the cytotoxicity at 10 µM came to 4.11%.

As for `COCCN1CCC2(CC1)CN(CCn1cccn1)C(=O)CO2`, the cytotoxicity at 10 µM came to 7.22%.

As for `CCCS(=O)(=O)N1CCn2cc(CNc3ccccn3)nc2C1`, the cytotoxicity at 10 µM was determined as 9.1%.

`COCCN1CCC12CCN(C(=O)Cc1cccs1)C2` (stereo not given): the cytotoxicity at 10 µM was found to be 7.89%.

Consider `c1cnc(N2CCO[C@H]3CN(Cc4csnn4)C[C@H]32)cn1`, for which the cytotoxicity at 10 µM was determined as 4.23%.

Consider `O=C(c1cnccn1)N1CC2(CCN(Cc3ccsc3)C2)C1`, for which the cytotoxicity at 10 µM is -4.23%.

As for `CC(C)N(C)C[C@H]1OC[C@@H]2CCN(Cc3cccc(C#N)c3)C[C@@H]21`, the cytotoxicity at 10 µM came to 9.28%.

Regarding `CN1CCC2(CCN(CC3CC3)CC2)C1=O`, the cytotoxicity at 10 µM came out at 10.9%.

On to `c1csc(CN2CCC3(CC2)CCN(CC2CC2)CC3)n1`, for which the cytotoxicity at 10 µM is 3.17%.

On to `CN1CCCn2c(nc(CNS(=O)(=O)C3CC3)cc2=O)C1`, for which the cytotoxicity at 10 µM came out at 5.92%.

`Cc1cccc(C(=O)N2C[C@@H]3CCN(c4cccnc4)C[C@@H]3C2)c1`: the cytotoxicity at 10 µM amounted to 3.76%.

On to `Clc1ccccc1CN1CCc2nc(C3CCNCC3)ncc2C1`, for which the cytotoxicity at 10 µM is -36.6%.

`CN(C)CCOCc1ncn2c1CN(c1ncc(F)cn1)CCC2`: the cytotoxicity at 10 µM came out at 15%.

Turning to `c1cnc(N2CCOCC3(CCCN(Cc4cc[nH]n4)C3)C2)nc1` (stereo not given), the cytotoxicity at 10 µM was determined as 3.35%.

For the compound `COc1ccc(F)cc1C(=O)N1C[C@H]2CC(OC)C[C@H]2C1` (stereo not given in full), the cytotoxicity at 10 µM was -2.19%.
